Measured values published in ChEMBL document CHEMBL1136707, “From pure FPP to mixed FPP and CAAX competitive inhibitors of farnesyl protein transferase” (Bioorg Med Chem Lett, 2003).

Experiments:
[1] = target: Protein farnesyltransferase (Bos taurus, UniProt P29702+P49355); assay: In vitro inhibition of bovine Farnesyl transferase; assay type: protein-complex assay
In short: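 Purified bovine FPTase, assayed as in ref 15, with dansyl-GCVLS peptide and FPP as substrates, both at […].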

[2] = target: Protein farnesyltransferase (Homo sapiens, UniProt P49354+P49356); assay: Inhibition of farnesylation of H-Ras in DLD-1 cells; assay type: functional, cell-based
[3] = target: T1, Protein farnesyltransferase (Bos taurus) (UniProt P29702+P49355); assay: Inhibition of FPTase at 10 nM using 20 uM Dansyl-GCVLS; assay type: protein-complex assay
In short: (§1)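 Peptide-dependence study using purified bovine FPTase. Dansyl-GCVLS substrate concentration was varied with the inhibitor at a single fixed concentration, and activity was reported as percent enzyme inhibition.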

[4] = target: T1, Protein farnesyltransferase (Bos taurus); assay: Inhibition of FPTase at 10 nM using 1 uM FPP as substrate; assay type: protein-complex assay
In short: (§2)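 FPP-dependence study using purified bovine FPTase. Dansyl-GCVLS peptide was held at a fixed level of […] while FPP concentration was varied. Inhibitor was tested at a single fixed concentration, and the read-out was percent inhibition of farnesylation.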

[5] = target: T1, Protein farnesyltransferase (Bos taurus); assay: Inhibition of FPTase at 10 nM using 2 uM FPP as substrate; assay type: protein-complex assay; in short: as §2
[6] = target: T1, Protein farnesyltransferase (Bos taurus); assay: Inhibition of FPTase at 10 nM using 1 uM Dansyl-GCVLS; assay type: protein-complex assay; in short: as §1
[7] = target: T1, Protein farnesyltransferase (Bos taurus); assay: Inhibition of FPTase at 10 nM using 20 uM FPP as substrate; assay type: protein-complex assay; in short: as §2
[8] = target: T1, Protein farnesyltransferase (Bos taurus); assay: Inhibition of FPTase at 10 nM using 10 uM FPP as substrate; assay type: protein-complex assay; in short: as §2
[9] = target: T1, Protein farnesyltransferase (Bos taurus); assay: Inhibition of FPTase at 10 nM using 5 uM FPP as substrate; assay type: protein-complex assay; in short: as §2
[10] = target: T1, Protein farnesyltransferase (Bos taurus); assay: Inhibition of FPTase at 10 nM using 0.5 uM Dansyl-GCVLS; assay type: protein-complex assay; in short: as §1
[11] = target: T1, Protein farnesyltransferase (Bos taurus); assay: Inhibition of FPTase at 10 nM using 0.5 uM FPP as substrate; assay type: protein-complex assay; in short: as §2
[12] = target: T1, Protein farnesyltransferase (Bos taurus); assay: Inhibition of FPTase at 10 nM using 2 uM Dansyl-GCVLS; assay type: protein-complex assay; in short: as §1
[13] = target: T1, Protein farnesyltransferase (Bos taurus); assay: Inhibition of FPTase at 10 nM using 10 uM Dansyl-GCVLS; assay type: protein-complex assay; in short: as §1
[14] = target: T1, Protein farnesyltransferase (Bos taurus); assay: Inhibition of FPTase at 100 nM using 5 uM Dansyl-GCVLS; assay type: protein-complex assay; in short: as §1
[15] = target: T1, Protein farnesyltransferase (Bos taurus); assay: Inhibition of FPTase at 100 nM using 10 uM Dansyl-GCVLS; assay type: protein-complex assay; in short: as §1
[16] = target: T1, Protein farnesyltransferase (Bos taurus); assay: Inhibition of FPTase at 100 nM using 20 uM Dansyl-GCVLS; assay type: protein-complex assay; in short: as §1
[17] = target: T1, Protein farnesyltransferase (Bos taurus); assay: Inhibition of FPTase at 100 nM using 0.5 uM FPP as substrate
[18] = target: T1, Protein farnesyltransferase (Bos taurus); assay: Inhibition of FPTase at 100 nM using 20 uM FPP as substrate; assay type: protein-complex assay; in short: as §2
[19] = target: T1, Protein farnesyltransferase (Bos taurus); assay: Inhibition of FPTase at 100 nM using 10 uM FPP as substrate; assay type: protein-complex assay; in short: as §2
[20] = target: T1, Protein farnesyltransferase (Bos taurus); assay: Inhibition of FPTase at 100 nM using 2 uM Dansyl-GCVLS; assay type: protein-complex assay; in short: as §1
[21] = target: T1, Protein farnesyltransferase (Bos taurus); assay: Inhibition of FPTase at 100 nM using 2 uM FPP as substrate; assay type: protein-complex assay; in short: as §2
[22] = target: T1, Protein farnesyltransferase (Bos taurus); assay: Inhibition of FPTase at 100 nM using 1 uM Dansyl-GCVLS; assay type: protein-complex assay; in short: as §1
[23] = target: T1, Protein farnesyltransferase (Bos taurus); assay: Inhibition of FPTase at 100 nM using 0.5 uM Dansyl-GCVLS; assay type: protein-complex assay; in short: as §1
[24] = target: T1, Protein farnesyltransferase (Bos taurus); assay: Inhibition of FPTase at 100 nM using 5 uM FPP as substrate; assay type: protein-complex assay; in short: as §2

CC(C)=CCC/C(C)=C/CC/C(C)=C/CC1C(=O)N(Cc2ccccc2)C(=O)N1Cc1cncn1C (stereo not drawn)
IC50 [1]: 700 nM

CC(C)=CCC/C(C)=C/CC/C(C)=C/CC(C(=O)NCc1ccccc1)N(Cc1cncn1C)S(=O)(=O)c1ccccc1 (stereo not drawn)
IC50 [2]: 1000 nM | IC50 [1]: 670 nM

CC(C)=CCC/C(C)=C/CC/C(C)=C/CC(NCc1cncn1Cc1ccc(C#N)cc1)C(=O)NCc1ccccc1 (stereo not drawn)
inhibition [3]: 3% | inhibition [4]: 55% | inhibition [5]: 42% | inhibition [6]: 41% | IC50 [2]: 1000 nM | inhibition [7]: 32% | inhibition [8]: 36% | IC50 [1]: 6 nM | inhibition [9]: 38% | inhibition [10]: 49% | inhibition [11]: 54% | inhibition [12]: 38% | inhibition [13]: 14% | inhibition ([14]; 10 nM, in the assay text read “10 nM” for “100 nM”): 27%

CC(C)=CCC/C(C)=C/CC/C(C)=C/CC(C(=O)N[C@@H](Cc1ccccc1)C(=O)O)P(=O)(O)O (stereo partly drawn)
inhibition [15]: 33% | inhibition [16]: 38% | inhibition [17]: 80% | IC50 [2]: > 10000 nM | inhibition [18]: 10% | inhibition [19]: 9% | inhibition [20]: 41% | IC50 [1]: 83 nM | inhibition [21]: 37% | inhibition [22]: 42% | inhibition [23]: 43% | inhibition [24]: 9% | inhibition ([24]; in the assay text read “1 uM FPP” for “5 uM FPP”): 72% | inhibition [14]: 34%

CC(C)=CCC/C(C)=C/CC/C(C)=C/CC(C(=O)N[C@@H](Cc1ccccc1)C(=O)O)N(Cc1cncn1C)S(=O)(=O)c1ccccc1 (stereo partly drawn)
IC50 [2]: 10000 nM | IC50 [1]: 470 nM

CC(C)=CCC/C(C)=C/CC/C(C)=C/CC(NCc1cncn1C)C(=O)NCc1ccccc1 (stereo not drawn)
IC50 [1]: > 10000 nM

CC(C)=CCC/C(C)=C/CC/C(C)=C/CC1C(=O)N(Cc2ccccc2)C(=O)N1Cc1cncn1Cc1ccc(C#N)cc1 (stereo not drawn)
IC50 [1]: 200 nM

CC(C)=CCC/C(C)=C/CC/C(C)=C/CC(C(=O)NCc1ccccc1)N(Cc1cncn1Cc1ccc(C#N)cc1)S(=O)(=O)c1ccccc1 (stereo not drawn)
IC50 [2]: > 10000 nM | IC50 [1]: 40 nM

CC(C)=CCC/C(C)=C/CC/C(C)=C/CC(NCc1cncn1Cc1ccc(C#N)cc1)C(=O)N[C@@H](Cc1ccccc1)C(=O)O (stereo partly drawn)
IC50 [2]: 5000 nM
